Published values gathered from unrelated publications.
Target: Serine/threonine-protein kinase PLK1 (PLK1, Homo sapiens, UniProt P53350)

Structure (SMILES)	test	setting	remaining binding [%]
Cc1c(C(=O)O)cc(-c2ccc(C3CCNCC3)cc2)c2ccc(-c3ccc(C(F)(F)F)cc3)cc12	binding, competition with immobilised ligand	1 µM	94
C[C@@H]1CCN(c2nccc(-c3cnn4ncccc34)n2)C1	binding	1 µM	76
COc1cnc(Nc2cccc(S(N)(=O)=O)c2)nc1N1CCN(c2ccccc2)CC1	binding, competition with immobilised ligand	1 µM	79
CN(C)c1nccc(-c2cnc3ncccn23)n1	binding	1 µM	69
O=C(Nc1c[nH]nc1C(=O)NC1CCNCC1)c1cc(F)cc(F)c1	binding, competition with immobilised ligand	1 µM	100
CC1=C(C#N)C(c2ccc3c(c2)c(NC(=O)c2ccccc2C)nn3C)C(C#N)=C(C)N1	cell-free assay, competition with immobilised ligand	1 µM	85
COc1ncc2cc3ccccc3nc2c1C#N	cell-free assay, competition with immobilised ligand	5 µM	73
C[C@@H](c1cccc(C#N)c1)n1cc(Cl)cc(C(N)=O)c1=N	cell-free assay, competition with immobilised ligand	1 µM	98
C[C@@H](c1ccc(-n2cnc3c(N)ncnc32)cc1)N1CCc2nn(C)c(Cc3ccccc3)c2C1=O	binding, competition with immobilised ligand	0.1 µM	86
Cc1cnn2ncc(-c3ccnc(N(C)C)n3)c2c1	binding	1 µM	84
CO[C@@H](C)c1c(Nc2ccc([C@@H](N(C)C(=O)C3CCS(=O)(=O)CC3)C(F)(F)F)cc2)cnc2cc(Cl)nn12	cell-free assay, competition with immobilised ligand	1 µM	87
CN(c1nccc(-c2cnn3ncccc23)n1)C1CC1	binding	1 µM	100
O=C(c1ccc(Nc2ncc(Cl)c(-c3cc4ccccc4s3)n2)cc1)N1CCC(N2CCCC2)CC1	binding, competition with immobilised ligand	1 µM	57
CN(C(=O)c1ccccc1)c1cc(N(C)c2ccc3c(c2)CCc2ccc(C(=O)NCCN4CCOCC4)cc2C3=O)ccc1F	cell-free assay, competition with immobilised ligand	1 µM	100
CC1CCCN1c1nccc(-c2cnn3ncccc23)n1 (stereo not shown)	binding	1 µM	100
O=C(c1ccc(Nc2nccc(-c3cc4ccccc4s3)n2)cc1)N1CCC(N2CCCC2)CC1	binding, competition with immobilised ligand	1 µM	89
c1cncc(-c2cccc(Nc3nccc(NC4CCCCC4)n3)c2)c1	binding, competition with immobilised ligand	10 µM	78
O=C(N[C@H]1CCCCC/C=C\C2C[C@@]2(C(=O)O)NC(=O)[C@@H]2C[C@@H](Oc3ccncc3)CN2C1=O)OC1CCCC1 (stereo partly shown)	binding, competition with immobilised ligand	1 µM	71
CC(C)(C)c1ccc(-c2nc(CBr)nn2-c2cccc(O)c2)cc1	cell-free assay, competition with immobilised ligand	10 µM	84
COc1cc(C(=O)N2CCC(N3CCN(C)CC3)CC2)ccc1Nc1ncc2c(n1)N(C)c1ccccc1C(=O)N2C	binding, competition with immobilised ligand	10 µM	0.7
C[C@@H]1CN(c2ccc3ncc(-c4ccc5[nH]nc(C6CC6)c5c4)n3n2)C[C@H](C)O1	binding, competition with immobilised ligand	50 nM	97
N#Cc1ccccc1CSc1nnc2c(n1)[nH]c1ccccc12	binding, competition with immobilised ligand	10 µM	94
COc1ccnn2ncc(-c3ccnc(N(C)C)n3)c12	binding	1 µM	94
O=C(NCCCN1CCOCC1)c1ccc(Nc2ncc(Cl)c(-c3ccc(Cl)s3)n2)cc1	binding, competition with immobilised ligand	1 µM	22
NS(=O)(=O)c1cc(NC(=O)Cc2ccccc2)ccc1Oc1cccc(Cl)c1	cell-free assay, competition with immobilised ligand	1 µM	73
